Measured values: ChEMBL document CHEMBL1687889, “Antitumor agents. 284. New desmosdumotin B analogues with bicyclic B-ring as cytotoxic and antitubulin agents” (J Med Chem, 2011)
pIC50: −log10 of the molar value. Calls of active or inactive are those of the source. No cut-off for these calls is given here.

Experiments:
MCF7 [1] = assay: Antiproliferative activity against human MCF7 cells at 20 ug/ml after 3 days by sulforhodamine B assay; assay type: functional, cell-based
HepG2 [2] = assay: Antiproliferative activity against human HepG2 cells at 20 ug/ml after 3 days by sulforhodamine B assay; assay type: functional, cell-based
HCT-8 [3] = assay: Antiproliferative activity against human HCT8 cells at 20 ug/ml after 3 days by sulforhodamine B assay; assay type: functional, cell-based
KB [4] = assay: Antiproliferative activity against human KB cells at 20 ug/ml after 3 days by sulforhodamine B assay; assay type: functional, cell-based
PC-3 [5] = assay: Antiproliferative activity against human PC3 cells at 20 ug/ml after 3 days by sulforhodamine B assay; assay type: functional, cell-based
A549 [6] = assay: Antiproliferative activity against human A549 cells at 20 ug/ml after 3 days by sulforhodamine B assay; assay type: functional, cell-based
KBVIN = assay: Antiproliferative activity against human KBVIN cells at 20 ug/ml after 3 days by sulforhodamine B assay; assay type: functional, cell-based
HCT-8 [7] = assay: Antiproliferative activity against human HCT8 cells after 3 days by sulforhodamine B assay; assay type: functional; details: HCT-8, 72 h
How it was run: (§1)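 Cells grown in RPMI-1640 with 25 mM HEPES, 0.25% sodium bicarbonate, 10% FBS and 100 μg/mL kanamycin. Exposed to compound for 3 days, with at most 0.5% v/v DMSO. Attached cells fixed in cold 50% TCA, stained with 0.4% sulforhodamine B, and the bound dye solubilized. A562 read. GI50 is the concentration giving a 50% absorbance drop versus untreated cells.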

PC-3 [8] = assay: Antiproliferative activity against human PC3 cells after 3 days by sulforhodamine B assay; assay type: functional; details: PC-3, 72 h
A549 [9] = assay: Antiproliferative activity against human A549 cells after 3 days by sulforhodamine B assay; assay type: functional; details: A549, 72 h; how it was run: as §1
DU-145 = assay: Antiproliferative activity against human DU145 cells after 3 days by sulforhodamine B assay; assay type: functional; details: DU-145, 72 h
HepG2 [10] = assay: Antiproliferative activity against human HepG2 cells after 3 days by sulforhodamine B assay; assay type: functional; details: HepG2, 72 h
How it was run: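 Sulforhodamine B assay over 3 days in culture, with at most 0.5% v/v DMSO. Attached cells fixed in cold 50% TCA, stained with 0.4% SRB, and the dye solubilized. Absorbance read at 562 nm. GI50 is the concentration causing a 50% fall in absorbance relative to untreated cells.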

KB [11] = assay: Antiproliferative activity against human KB cells after 3 days by sulforhodamine B assay; assay type: functional; details: 72 h; how it was run: as §1
[12] = Antiproliferative activity against human KBVIN cells after 3 days by sulforhodamine B assay; assay type: functional; details: 72 h; how it was run: as §1
[13] = Displacement of [3H]colchicine from tubulin at 5 uM for 10 mins
How it was run: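 1.0 μM tubulin incubated with 5.0 μM [3H]colchicine and 5.0 μM inhibitor for 10 min at 37 °C, when control samples reach about 40–60% of maximal colchicine binding. Result given as percent inhibition of colchicine binding.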

[14] = Inhibition of tubulin assembly after 20 mins by turbidimetric assay; details: for pIC50: read-out: IC50
How it was run: (§2)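 Turbidimetry at 350 nm. 10 μM (1.0 mg/mL) tubulin preincubated with compound for 15 min at 30 °C without GTP, then chilled, and 0.4 mM GTP added. Turbidity followed for 20 min at 30 °C after a temperature jump from 0 °C. IC50 is the concentration halving the turbidity increase relative to control.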

MCF7 [15] = assay: Antiproliferative activity against human MCF7 cells after 3 days by sulforhodamine B assay; assay type: functional; details: MCF7, 72 h
[16] = Partial inhibition of tubulin assembly after 20 mins at 4 uM by turbidimetric assay; how it was run: as §2
[17] = Binding affinity to tubulin at 40 uM
A549 [18] = assay: Inhibition of spindle formation in human A549 cells after 24 hs by DAPI staining; assay type: functional, cell-based
How it was run: (§3)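 A549 cells held in chamber slides 12 h, then exposed to compound (0.1 nM) or DMSO for 24 h at 37 °C; fixed in 4% paraformaldehyde/PBS, permeabilized with 0.5% Triton X-100, stained with anti-α-tubulin monoclonal plus FITC secondary and DAPI for nuclei; microtubules and mitotic spindles scored by fluorescence microscopy. Comparators: colchicine 100 nM, paclitaxel 1.5 nM, doxorubicin 500 nM.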

A549 [19] = assay: Inhibition of microtubule polymerization in human A549 cells after 24 hs by immunofluorescence staining; assay type: cell-based; how it was run: as §3

Structure (SMILES)	Activity (MCF7 [1])	Activity (HepG2 [2])	Activity (HCT-8 [3])	Activity (KB [4])	Activity (PC-3 [5])	Activity (A549 [6])	GI50 (HCT-8 [7]) [µM]	GI50 (PC-3 [8]) [µM]	GI50 (A549 [9]) [µM]	GI50 (DU-145) [µM]	GI50 (HepG2 [10]) [µM]	GI50 (KB [11]) [µM]	GI50 [12] [µM]	further results
CCC1=C(O)c2c(oc(-c3c4ccccc4cc4ccccc34)cc2=O)C(CC)(CC)C1=O	inactive	inactive	inactive	inactive	inactive	inactive	–	–	–	–	–	–	–	Activity (KBVIN): inactive
CCC1=C(O)c2c(oc(-c3cccc4ccsc34)cc2=O)C(CC)(CC)C1=O	–	–	–	–	–	–	11.2	3.81	5.84	0.74	1.9	2.49	0.94	–
CCC1=C(O)c2c(oc(-c3sc4ccccc4c3C)cc2=O)C(CC)(CC)C1=O	–	–	–	–	–	–	> 25	> 25	> 25	> 25	> 25	> 25	> 25	–
CCCC1=C(O)c2c(oc(-c3cccc4ccccc34)cc2=O)C(CCC)(CCC)C1=O	inactive	inactive	–	–	–	–	23.3	17.4	23.3	–	–	18.6	–	–
CCC1=C(O)c2c(oc(-c3c(O)ccc4sccc34)cc2=O)C(CC)(CC)C1=O	–	–	–	–	–	–	3.66	21.5	3.17	1.12	1.02	0.76	0.78	inhibition [13]: 52%; pIC50 [14]: 5.47
CCC1=C(O)c2c(oc(-c3csc4ccc(Br)cc34)cc2=O)C(CC)(CC)C1=O	–	–	–	–	–	–	42.2	38	42.2	31.7	30.6	26.4	10.6	–
CCC1=C(O)c2c(oc(-c3ccc4ccccc4c3)cc2=O)C(CC)(CC)C1=O	–	–	–	–	–	–	1.29	2.58	1.16	–	1.55	1.03	1.16	GI50 (MCF7 [15]): 1.42 µM; inhibition [16]: Active; inhibition [13]: 29%
CCC1=C(O)c2c(oc(-c3c(C)sc4ccccc34)cc2=O)C(CC)(CC)C1=O	–	–	–	–	–	–	2.7	90.7	1.35	3.92	2.03	0.61	0.76	inhibition [13]: 38%; pIC50 [14]: 5.47
CCC1=C(O)c2c(oc(-c3cccc4c3oc3ccccc34)cc2=O)C(CC)(CC)C1=O	inactive	inactive	inactive	inactive	inactive	inactive	–	–	–	–	–	–	–	Activity (KBVIN): inactive
CCC1=C(O)c2c(oc(-c3ccc4c(c3)c3ccccc3n4CC)cc2=O)C(CC)(CC)C1=O	inactive	inactive	inactive	inactive	inactive	inactive	–	–	–	–	–	–	–	Activity (KBVIN): inactive
CCC1=C(O)c2c(oc(-c3ccc(OC)c4ccc(OC)cc34)cc2=O)C(CC)(CC)C1=O	inactive	inactive	inactive	inactive	inactive	inactive	–	–	–	–	–	–	–	Activity (KBVIN): inactive
CCC1=C(O)c2c(oc(-c3cc4ccccc4o3)cc2=O)C(CC)(CC)C1=O	inactive	–	–	–	–	–	5.82	5.82	17.2	–	15.1	14.8	14.6	–
CCC1=C(O)c2c(oc(-c3ccccc3)cc2=O)C(CC)(CC)C1=O [6,8,8-TRIETHYL DESMOSDUMOTIN B]	inactive	inactive	inactive	inactive	inactive	inactive	–	–	–	–	–	–	1.07	Activity [17]: inactive; IC50 [14]: Not Active
CCC1=C(O)c2c(oc(-c3cccc4ccccc34)c(Br)c2=O)C(CC)(CC)C1=O	–	inactive	–	–	inactive	–	13.9	–	25.6	–	–	6.41	12	GI50 (MCF7 [15]): 24.6 µM
CCC1=C(O)c2c(oc(-c3c(OC)ccc4sccc34)cc2=O)C(CC)(CC)C1=O	–	–	–	–	–	–	19.6	51.9	66	21.5	24.8	11.3	11.1	–
CCC1=C(O)c2c(oc(-c3csc4ccccc34)cc2=O)C(CC)(CC)C1=O	–	–	–	–	–	–	0.13	0.16	0.06	–	0.13	0.08	0.07	GI50 (MCF7 [15]): 0.11 µM; inhibition (A549 [18]): Active; inhibition [13]: 78%; inhibition (A549 [19]): Active; pIC50 [14]: 5.70
CCC1=C(O)c2c(oc(-c3csc4ccc(C)cc34)cc2=O)C(CC)(CC)C1=O	–	–	–	–	–	–	93.1	> 98	> 98	> 98	> 98	53.9	> 98	–
CCC1=C(O)c2c(oc(-c3c(OC)c(OC)cc4ccccc34)cc2=O)C(CC)(CC)C1=O	–	–	inactive	inactive	–	inactive	–	–	–	–	–	–	35.7	–
CC1=C(O)C(C)(C)c2oc(-c3ccccc3)cc(=O)c2C1=O [DESMOTUMOTIN B]	inactive	inactive	inactive	inactive	inactive	inactive	–	–	–	–	–	–	13.5	–
CCC1=C(O)c2c(oc(-c3ccc4sccc4c3)cc2=O)C(CC)(CC)C1=O	–	–	–	–	–	–	> 25	> 25	> 25	10.4	> 25	11.2	> 25	–
COc1cc2c(c(OC)c1OC)-c1ccc(OC)c(=O)cc1[C@@H](NC(C)=O)CC2	–	–	–	–	–	–	–	–	–	–	–	–	–	inhibition (A549 [18]): Active; inhibition (A549 [19]): Active
